Data from ChEMBL document CHEMBL4007404, “Identification of High-Potency Human TLR8 and Dual TLR7/TLR8 Agonists in Pyrimidine-2,4-diamines” (J Med Chem, 2017).
The source made the active and inactive calls. The rule behind the calls is not given here.

Legend:
[1] = target: Toll-like receptor 4 (Homo sapiens) (UniProt O00206); assay: Activity at human TLR4 expressed in HEK293 cells co-expressing secreted alkaline phosphatase assessed as induction of NF-kappaB/AP-1 promoter activity by measuring increase in secreted alkaline phosphatase level by spectrophotometric method; format: cell-based
Method in brief: (§1)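 HEK293 cells stably co-transfected with the relevant human TLR (2, 3, 4, 5, 7, 8 or 9) plus an NF-κB/AP-1-driven secreted alkaline phosphatase reporter, kept in selection medium. Cells at ~10⁵ cells/ml were exposed to graded concentrations of stimuli in 384-well format, liquid-handler assisted. Supernatant sAP was read at 620 nm with an alkaline phosphatase-specific chromogen.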

[2] = target: T1, Toll-like receptor 8 (Homo sapiens, UniProt Q9NR97); assay: Agonist activity at human TLR8 expressed in HEK293 cells co-expressing secreted alkaline phosphatase assessed as induction of NF-kappaB/AP-1 promoter activity by measuring increase in secreted alkaline phosphatase level by spectrophotometric method; format: cell-based; method in brief: as §1
T1 sequence (Q9NR97 whole entry): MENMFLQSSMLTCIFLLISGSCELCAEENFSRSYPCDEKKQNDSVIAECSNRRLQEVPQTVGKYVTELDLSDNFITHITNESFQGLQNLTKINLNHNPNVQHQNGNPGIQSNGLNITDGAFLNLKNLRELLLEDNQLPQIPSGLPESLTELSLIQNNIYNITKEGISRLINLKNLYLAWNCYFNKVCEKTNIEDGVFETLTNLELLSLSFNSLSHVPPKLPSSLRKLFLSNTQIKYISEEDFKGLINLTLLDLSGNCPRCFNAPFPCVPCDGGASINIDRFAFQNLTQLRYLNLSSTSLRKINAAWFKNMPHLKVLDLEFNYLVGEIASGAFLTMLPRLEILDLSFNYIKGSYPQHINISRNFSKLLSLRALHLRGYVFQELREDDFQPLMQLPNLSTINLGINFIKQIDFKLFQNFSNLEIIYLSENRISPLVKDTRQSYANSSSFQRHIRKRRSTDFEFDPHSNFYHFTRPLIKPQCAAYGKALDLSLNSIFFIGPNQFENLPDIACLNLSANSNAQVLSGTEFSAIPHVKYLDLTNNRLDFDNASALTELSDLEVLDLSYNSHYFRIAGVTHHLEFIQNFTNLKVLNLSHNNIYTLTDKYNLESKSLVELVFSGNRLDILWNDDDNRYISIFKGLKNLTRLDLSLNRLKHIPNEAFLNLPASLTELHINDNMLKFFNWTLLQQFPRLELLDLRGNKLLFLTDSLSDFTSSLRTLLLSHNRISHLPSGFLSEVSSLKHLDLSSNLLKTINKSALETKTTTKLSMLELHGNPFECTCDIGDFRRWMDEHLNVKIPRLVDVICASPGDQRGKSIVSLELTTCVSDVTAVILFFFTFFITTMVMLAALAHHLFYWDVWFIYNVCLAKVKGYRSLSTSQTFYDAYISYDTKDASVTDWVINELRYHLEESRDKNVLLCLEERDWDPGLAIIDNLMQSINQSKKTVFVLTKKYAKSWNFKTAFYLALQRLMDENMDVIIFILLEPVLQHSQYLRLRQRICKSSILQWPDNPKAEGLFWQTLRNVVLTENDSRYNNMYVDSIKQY

[3] = target: Toll-like receptor 3 (Homo sapiens) (UniProt O15455); assay: Activity at human TLR3 expressed in HEK293 cells co-expressing secreted alkaline phosphatase assessed as induction of NF-kappaB/AP-1 promoter activity by measuring increase in secreted alkaline phosphatase level by spectrophotometric method; format: cell-based; method in brief: as §1
[4] = target: T2, Toll-like receptor 8 (Homo sapiens) (UniProt Q9NR97); assay: Agonist activity at TLR8 in human PBMC assessed as induction of IL-12p40 production after 16 hrs by multiplexed immunoassay
T2 sequence (whole entry): T1 sequence (Q9NR97 whole entry)
Method in brief: (§2)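 Fresh human PBMCs were isolated from venous blood in cell preparation tubes. They were stimulated at 10^5 cells per well for 16 h with graded compound concentrations. Supernatants were taken off by centrifugation and assayed in duplicate on a 41-analyte magnetic bead cytokine/chemokine multiplex panel. Panel analytes include IFN-α2, IFN-γ, IL-12 (p40) and TNF-α.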

[5] = target: T2, Toll-like receptor 8 (Homo sapiens); assay: Agonist activity at TLR8 in human PBMC assessed as induction of TNF-alpha production after 16 hrs by multiplexed immunoassay; method in brief: as §2
[6] = target: T2, Toll-like receptor 8 (Homo sapiens); assay: Agonist activity at TLR8 in human PBMC assessed as induction of IFN-gamma production after 16 hrs by multiplexed immunoassay; method in brief: as §2
[7] = target: T3, Toll-like receptor 7 (Homo sapiens) (UniProt Q9NYK1); assay: Agonist activity at human TLR7 expressed in HEK293 cells co-expressing secreted alkaline phosphatase assessed as induction of NF-kappaB/AP-1 promoter activity by measuring increase in secreted alkaline phosphatase level at 100 uM by spectrophotometric method; format: cell-based
T3 sequence (whole entry): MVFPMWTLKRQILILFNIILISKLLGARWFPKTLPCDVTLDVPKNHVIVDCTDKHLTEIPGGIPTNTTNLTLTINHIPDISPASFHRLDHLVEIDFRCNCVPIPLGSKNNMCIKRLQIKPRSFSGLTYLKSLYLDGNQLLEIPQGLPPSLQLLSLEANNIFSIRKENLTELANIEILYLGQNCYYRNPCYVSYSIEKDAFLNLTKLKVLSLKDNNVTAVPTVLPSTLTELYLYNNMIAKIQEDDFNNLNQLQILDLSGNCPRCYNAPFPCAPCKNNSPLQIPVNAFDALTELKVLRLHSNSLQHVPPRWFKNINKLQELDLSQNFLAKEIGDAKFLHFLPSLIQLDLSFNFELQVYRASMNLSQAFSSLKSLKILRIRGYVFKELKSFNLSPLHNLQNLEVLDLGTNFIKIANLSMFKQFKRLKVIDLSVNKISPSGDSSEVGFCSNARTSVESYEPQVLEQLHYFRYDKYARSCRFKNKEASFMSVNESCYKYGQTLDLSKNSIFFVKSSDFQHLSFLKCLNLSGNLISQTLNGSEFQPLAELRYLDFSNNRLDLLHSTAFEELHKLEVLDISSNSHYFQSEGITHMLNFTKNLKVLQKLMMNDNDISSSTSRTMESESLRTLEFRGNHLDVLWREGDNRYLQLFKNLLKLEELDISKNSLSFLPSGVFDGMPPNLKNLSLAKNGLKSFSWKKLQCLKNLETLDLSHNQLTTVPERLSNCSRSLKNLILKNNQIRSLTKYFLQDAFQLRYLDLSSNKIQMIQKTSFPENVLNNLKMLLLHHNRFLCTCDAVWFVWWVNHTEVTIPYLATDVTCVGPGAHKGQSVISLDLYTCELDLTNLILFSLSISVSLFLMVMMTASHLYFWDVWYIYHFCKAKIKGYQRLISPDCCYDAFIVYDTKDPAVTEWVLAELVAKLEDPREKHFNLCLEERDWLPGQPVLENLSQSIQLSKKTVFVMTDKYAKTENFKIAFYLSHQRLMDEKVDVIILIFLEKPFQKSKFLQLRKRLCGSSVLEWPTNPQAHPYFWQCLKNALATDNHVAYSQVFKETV

Chain of Toll-like receptor 3 (Homo sapiens) (O15455 whole entry): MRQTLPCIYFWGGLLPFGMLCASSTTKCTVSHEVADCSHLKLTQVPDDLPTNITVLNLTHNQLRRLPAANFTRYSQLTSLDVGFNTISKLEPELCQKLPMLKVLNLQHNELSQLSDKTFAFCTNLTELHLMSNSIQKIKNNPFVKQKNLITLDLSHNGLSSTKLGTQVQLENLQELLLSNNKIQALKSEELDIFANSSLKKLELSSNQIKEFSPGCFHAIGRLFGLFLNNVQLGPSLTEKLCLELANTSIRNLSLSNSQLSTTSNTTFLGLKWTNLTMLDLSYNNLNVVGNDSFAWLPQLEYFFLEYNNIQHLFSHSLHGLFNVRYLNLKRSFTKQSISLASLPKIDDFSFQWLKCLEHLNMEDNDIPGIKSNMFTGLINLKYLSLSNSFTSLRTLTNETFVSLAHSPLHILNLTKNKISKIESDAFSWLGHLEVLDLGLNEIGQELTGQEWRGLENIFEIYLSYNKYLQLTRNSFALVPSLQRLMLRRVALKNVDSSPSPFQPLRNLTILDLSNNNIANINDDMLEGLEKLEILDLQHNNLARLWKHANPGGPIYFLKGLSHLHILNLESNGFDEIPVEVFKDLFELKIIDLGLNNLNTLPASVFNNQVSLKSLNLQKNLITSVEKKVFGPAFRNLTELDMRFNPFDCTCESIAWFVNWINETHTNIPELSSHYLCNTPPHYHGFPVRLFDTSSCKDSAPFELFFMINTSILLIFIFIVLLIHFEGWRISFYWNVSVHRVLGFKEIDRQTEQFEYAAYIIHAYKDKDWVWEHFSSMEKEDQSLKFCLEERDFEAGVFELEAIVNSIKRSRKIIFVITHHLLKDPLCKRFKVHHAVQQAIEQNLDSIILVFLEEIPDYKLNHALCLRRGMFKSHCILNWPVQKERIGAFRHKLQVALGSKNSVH
Chain of Toll-like receptor 4 (Homo sapiens) (O00206 whole entry): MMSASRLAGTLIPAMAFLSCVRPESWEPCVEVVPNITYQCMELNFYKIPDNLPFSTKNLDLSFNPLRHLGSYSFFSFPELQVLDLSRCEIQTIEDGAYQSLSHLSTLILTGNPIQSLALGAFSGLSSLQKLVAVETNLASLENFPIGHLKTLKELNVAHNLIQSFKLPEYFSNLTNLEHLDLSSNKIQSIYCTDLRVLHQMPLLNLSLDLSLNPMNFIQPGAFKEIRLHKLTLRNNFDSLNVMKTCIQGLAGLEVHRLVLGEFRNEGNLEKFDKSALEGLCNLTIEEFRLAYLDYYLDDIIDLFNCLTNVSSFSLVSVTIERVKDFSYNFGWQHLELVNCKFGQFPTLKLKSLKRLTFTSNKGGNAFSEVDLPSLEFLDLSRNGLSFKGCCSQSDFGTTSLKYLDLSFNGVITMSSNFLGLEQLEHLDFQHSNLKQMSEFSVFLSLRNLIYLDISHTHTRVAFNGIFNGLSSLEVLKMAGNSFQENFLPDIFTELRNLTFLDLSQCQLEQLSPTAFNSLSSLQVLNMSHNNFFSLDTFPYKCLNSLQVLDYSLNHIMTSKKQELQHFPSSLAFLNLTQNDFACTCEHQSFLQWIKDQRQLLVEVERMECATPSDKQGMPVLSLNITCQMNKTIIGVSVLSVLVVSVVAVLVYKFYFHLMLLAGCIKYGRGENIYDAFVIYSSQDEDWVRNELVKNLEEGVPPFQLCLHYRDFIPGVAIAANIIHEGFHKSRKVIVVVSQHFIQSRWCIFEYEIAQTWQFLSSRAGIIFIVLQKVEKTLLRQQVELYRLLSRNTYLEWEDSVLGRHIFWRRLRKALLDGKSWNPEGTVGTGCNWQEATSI

SMILES	Activity [1]	EC50 [2]	Activity [3]	Activity [4]	Activity [5]	Activity [6]	Activity [7]
CCCCNc1nc(N)nc(C)c1CCCCO	inactive	1310 nM	inactive				
CCCCNc1nc(N)nc(C)c1CCCN1Cc2ccccc2C1	inactive	29 nM	inactive	Active	Active	Active	
CCCCNc1nc(N)nc(C)c1CCCN(C)C	inactive	126 nM	inactive				
C#Cc1c(C)nc(N)nc1NCCCC	inactive	4900 nM	inactive				inactive
CCCCNc1nc(N)nc(C)c1CCCn1cccn1	inactive	1050 nM	inactive				
CCCCNc1nc(N)nc(C)c1CCCN(CC)CC	inactive	254 nM	inactive				inactive
CCCCNc1nc(N)nc(C)c1C	inactive	3280 nM	inactive				
CCCCNc1nc(N)nc(C)c1CCCn1ccc2ccccc21	inactive	1100 nM	inactive				
CCCCNc1nc(N)nc(C)c1CCCN1CCNCC1	inactive	500 nM	inactive				
CCCCCc1c(C)nc(N)nc1NCCCC	inactive	1220 nM	inactive				
CCCCNc1nc(N)nc(C)c1CCCN(C)CCOC	inactive	203 nM	inactive				
CCCCNc1nc(N)nc(C)c1CCCn1cncn1	inactive	1050 nM	inactive				
CCCC#Cc1c(C)nc(N)nc1NCCCC	inactive	5000 nM	inactive				inactive
CCCCNc1nc(N)nc(C)c1CC	inactive	1660 nM	inactive				
CCCCNc1nc(N)nc(C)c1CCCN1CCCC1	inactive	110 nM	inactive				
CCCCNc1nc(N)nc(C)c1CCCN1CCCCC1	inactive	133 nM	inactive	Active	Active	Active	
CCCCNc1nc(N)nc(C)c1CCCN1CCN(C(=O)OC(C)(C)C)CC1	inactive	300 nM	inactive				inactive
CCCCNc1nc(N)nc(C)c1CCCC	inactive	780 nM	inactive				
CCCCNc1nc(N)nc(C)c1CCc1ccccc1	inactive	1190 nM	inactive				

SMILES	Activity [1]	EC50 [2]	Activity [3]	Activity [4]	Activity [5]	Activity [6]	Activity [7]
CCCCNc1nc(N)nc(C)c1C#CCN1CCCCC1	inactive	3790 nM	inactive				inactive
CCCCNc1nc(N)nc(C)c1CCCCc1ccccc1	inactive	857 nM	inactive				
CCCCNc1nc(N)nc(C)c1CCCc1ccccc1	inactive	749 nM	inactive			inactive	
CCCCNc1nc(N)nc(C)c1C#C[Si](C)(C)C	inactive	9240 nM	inactive				inactive
CCCCNc1nc(N)nc(C)c1CCCC(C)(C)O	inactive	1220 nM	inactive				
CCCCNc1nc(N)nc(C)c1CCCN1CCSCC1	inactive	167 nM	inactive				
CCCCNc1nc(N)nc(C)c1CCC(C)(C)O	inactive	3140 nM	inactive				
CCCCNc1nc(N)nc(C)c1CCCC1CCCCC1	inactive		inactive				
CCCCNc1nc(N)nc(C)c1C#CCc1ccccc1	inactive		inactive				inactive
CCCCNc1nc(N)nc(C)c1CCCN1CCN(c2ccccc2)CC1	inactive	92 nM	inactive				
CCCCNc1nc(N)nc(C)c1CCCCCc1ccccc1	inactive	830 nM	inactive				
CCCCNc1nc(N)nc(C)c1CCCCN1CCOCC1	inactive	128 nM	inactive				
CCCCNc1nc(N)nc(C)c1CCCN1CCN(C)CC1	inactive	179 nM	inactive				
CCCCNc1nc(N)nc(C)c1CCCN1CCOCC1	inactive	280 nM	inactive				
CCCCNc1nc(N)nc(C)c1CCCN1C(=O)c2ccccc2C1=O	inactive	453 nM	inactive				
CCCCNc1nc(N)nc(C)c1CCCN1CCCCCC1	inactive	178 nM	inactive				
CCCCNc1nc(N)nc(C)c1C#CCN1CCOCC1	inactive	16200 nM	inactive				inactive
CCCCNc1nc(N)nc(C)c1CCCn1c(C)nc2ccccc21	inactive	366 nM	inactive	Active	Active	Active	
